Measured values reported in ChEMBL document CHEMBL4513216, “Probing the Open Global Health Chemical Diversity Library for Multistage-Active Starting Points for Next-Generation Antimalarials” (ACS Infect Dis, 2020).

Experiment: Toxicity liver stage against HepG2, at 10uM
Assay type: cell-based
Parameters: test concentration 10 uM, cell line HepG2-A16-CD81EGFP
Conditions: human, HepG2-A16-CD81EGFP cells; read-out: INHIBITION
Summary of the method: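 Uninfected HepG2-A16-CD81EGFP cells, 3 × 10^3 per well, 1536-well, plated on prespotted compound at 10 μM final, parasite-free screening media added to match infected plates; puromycin 10 μM positive, DMSO 0.5% negative; run in parallel with 48 h PbLuc assay at 37 °C, 5% CO2; viability by CellTiter-Glo luminescence, normalized to controls.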

SMILES	cytotoxicity at 10 µM
Cc1cccc(-c2noc([C@@H]3C[C@@H](O)CN3C3CCOCC3)n2)c1	4.9%
CC(C)c1ccc(-n2ncc(C(=O)NCC3COC(C)(C)O3)c2N)cc1 (stereo not given)	-0.726%
Cc1ccc(-n2ncc(C(=O)NC3CC(C)(C)NC(C)(C)C3)c2N)cc1	-4.2%
COCC(=O)N1CCC(=O)N(C2CCCC2)Cc2ccccc21	-5.2%
O=C(Nc1ccccn1)C1(n2cnnn2)CCCCC1	-7.03%
O=C(CNC(=O)N1CCN(c2cccc(Cl)c2)CC1)Nc1ccccn1	-0.74%
COCCn1ccc(=O)c(OCC(=O)Nc2cccc(Cl)c2)c1C	2.16%
NC(=O)Cn1c(CO)cnc1SCC(=O)NCc1ccccc1Cl	-4.24%
CCNC(=O)N1CCN(c2nc3ccccc3n2C)CC1	0.739%
CCOC(=O)CCC(=O)N1CCC(Oc2ncccc2Cl)CC1	-5.57%
O=C1CCC2(CCCN(C(=O)Cc3ccccn3)C2)N1 (stereo not given)	4%
O=C(Cc1ccsc1)NCC1Cn2nnc(-c3ccoc3)c2CO1 (stereo not given)	17.6%
O=C(CC1CC1)N1CCC2(COCc3cnc(-c4ccccc4)nc32)C1 (stereo not given)	2.02%
COCCNC(=O)Cn1c(-c2ccc(F)cc2)nc(C)c(CCO)c1=O	-15%
O=C1CC(c2ccncc2)c2c(c(C(=O)O)cn2-c2ccc(F)cc2)N1 (stereo not given)	10.1%
COC[C@@]12CCO[C@@H]1CCN(C(=O)COc1ccccc1OC)C2	-8.89%
CCN(CC)C(=O)c1nnc2ccc(N3CCOCC3)cc2n1	5.37%
Cc1ncc(C(=O)N2CC(C(=O)N3CCOCC3)C2)c(C)n1	3.54%
Cn1nc(Cl)cc1C(=O)N1CCC(C(=O)c2nc3ccccc3s2)CC1	3.34%
O=C(c1cc[nH]n1)N1CCCC1c1cc(Nc2ccccn2)n[nH]1 (stereo not given)	-13.8%
Cc1cnc(N)c(C(=O)C2CCN(C(=O)c3cnc(C)cn3)CC2)c1	-19.7%
Cc1ccc(=O)n(CC2(O)CCN(Cc3cccs3)CC2)n1	-5.72%

SMILES	cytotoxicity at 10 µM
CNC(=O)c1ccc(C2CN(C(=O)c3c[nH]nc3C)CCO2)nc1 (stereo not given)	-19.3%
O=S1(=O)CCCN(Cc2ccccc2OCC(F)(F)F)CC1	9.11%
CC(=O)N1CCN(c2ccccc2CNc2ccc3[nH]ncc3c2)CC1	9.17%
CC(C)(CNC(=O)Nc1ccc(S(=O)(=O)C(F)F)cc1)N1CCOCC1	4.44%
Cc1ccc(-n2cc(C(=O)NCc3nnc4n3CCCCC4)nn2)cc1	-3.32%
N#Cc1cc(F)ccc1NCc1ccc(Cn2cncn2)cc1	8.75%
CCN(CC)S(=O)(=O)NCC(O)c1c(Cl)cccc1Cl (stereo not given)	8.66%
CCN(CC)C(=O)C1(NCc2nc(C)c(C)o2)CCCCC1	2.5%
O=C(NC1(C(=O)O)CCCCC1)C1Cc2ccccc2O1 (stereo not given)	10.9%
CC1COCCN1C(=O)COc1cccc(Oc2ccccn2)c1 (stereo not given)	-5.15%
CN(C1CCCCC1)S(=O)(=O)NCC1Cc2ccccc2O1 (stereo not given)	4.19%
CSc1ncccc1C(=O)NC(C)c1cccc(N2CCOC2=O)c1 (stereo not given)	-9.05%
CC(C)n1cnnc1CNC(=O)c1cnn(-c2ccccc2)c1	11.9%
CCN(CC)C1CCN(C(=O)NCc2cccc(-n3ccnc3)c2)C1 (stereo not given)	-4.45%
CC(C)c1nc(C2CCCN(C(=O)CN3CCN(C)CC3)C2)no1 (stereo not given)	3.8%
Cn1cc(C(=O)CC2CCCN2C(=O)c2ccn3ccnc3c2)cn1 (stereo not given)	-5.81%
COCC1CCN(CCCc2cccc(OC)c2)CC1	-11%
Cc1nn(C)c(C)c1C(=O)NCc1cc(N(C)C)nc2ccccc12	-1.08%
CCN(CCC(=O)NC1CC1)Cc1ccc(Cl)s1	3.88%
O=S(=O)(CCN1CCOC(Cn2cccn2)C1)c1ccccc1 (stereo not given)	-0.165%
CC(NC(=O)c1ccnc(C2CC2)n1)C1(N2CCOCC2)CCCC1 (stereo not given)	4.21%
CCOc1ccccc1C(CC(=O)O)NC(C)=O (stereo not given)	-4.19%

SMILES	cytotoxicity at 10 µM
Cc1ccc(F)c(OC2CCCN(c3cnn(C)c3)C2=O)c1 (stereo not given)	-6.43%
CC(Cn1cncn1)NC(=O)Nc1ccc(F)cc1OCC1CC1 (stereo not given)	4.34%
N#CCCN(c1ccccc1)S(=O)(=O)CC1CCCCO1 (stereo not given)	-4.69%
CC(C)Cc1ccc(S(=O)(=O)NCCCN2CCNC(=O)C2)cc1	-4.36%
O=C(NCc1ccccn1)Nc1ccc2[nH]nnc2c1	6.77%
CC(C)(C)CN(CCC#N)C(=O)Cc1ccc(-n2cnnn2)cc1	1.18%
CC(C)CCN1C(=O)CC(N(C)Cc2nc3ccccc3c(=O)[nH]2)C1=O (stereo not given)	-3.85%
CN(C)c1ccc(NC(=O)NCc2ccc(Cl)s2)cn1	6.43%
Cc1nc2sccn2c1CNc1ccc(C(=O)O)cc1	11.7%
Cn1cnc2c1CCN(Cc1c(Cl)ccc3cccnc13)C2	5.55%
CC(C)OCCCNC(=O)N(C)C(C)c1ccc(-n2cncn2)cc1 (stereo not given)	4.08%
CC(=O)N(C)CC(=O)Nc1ccc(C)cc1OCc1ccccc1	2.22%
CN1CCC(CNC(=O)c2cccc(NC(N)=O)c2)c2ccccc21 (stereo not given)	3.86%
Cc1sc(CNS(N)(=O)=O)nc1-c1ccc(Cl)cc1	-7.45%
CS(=O)(=O)N1CCC(Nc2ccnc3ccc(Cl)cc23)CC1	54.3%
COc1cc2ccn(CCS(C)(=O)=O)c(=O)c2cc1F	18.5%
O=C(O)c1ccc(F)c(S(=O)(=O)Nc2c(F)cccc2-n2cccn2)c1	-5.59%
NC(=O)C1CCN(C(=O)NCc2ccccc2Cn2cncn2)CC1	3.98%
Cc1ccc(C(=O)N2CCSCC2)cc1NC(=O)NCCO	-9.64%
O=C(c1cccnc1)N1CCC2(CC1)CCN(Cc1ccccn1)C2=O	2.78%
CC(C)c1nnc(CN2CCC3(CC2)Nc2ccccc2NC3=O)o1	-1.48%
CCCN1CC2(CCN(C)CC2)CC1C(=O)NCCn1cccn1 (stereo not given)	-5.46%

SMILES	cytotoxicity at 10 µM
Cc1cc(C)c2ncn(CCOCCO)c(=O)c2c1	8.17%
Cc1ccccc1-n1cc(CNc2ncnc3c2CCNCC3)cn1	1.25%
O=C(O)c1cc(-c2ccncc2)cc(S(=O)(=O)NCc2ccccn2)c1	-51.9%
CCSCC(C)NCc1cn2ccccc2n1 (stereo not given)	-7.38%
Cc1ccc(NC2CCCN(Cc3ccc(Cl)cc3)C2)nn1 (stereo not given)	-5.98%
CC(C)c1nc(CN(C)C(=O)c2ccc3c(c2)OCC(=O)N3)cs1	-4.15%
c1ccc2oc(N3CCCC4(CCOC4)C3)nc2c1 (stereo not given)	-6.27%
N#Cc1ccccc1C(=O)N1C[C@@H](CN2CCCCCC2)[C@@H](CO)C1	1.1%
CC(C)C(O)C(=O)N1CCC2(CC1)c1nc[nH]c1CCN2S(C)(=O)=O (stereo not given)	-0.232%
c1ccn2c(C3CCCN(c4ncnc5c4CCNC5)C3)nnc2c1 (stereo not given)	-7.94%
CCCc1nc(N[C@H]2COC[C@@H]2N2CCCCC2)c2cnn(C)c2n1	0.727%
Cc1ccccc1CN1CCN(C(=O)CN2CCOC2=O)CC1	-8.03%
CC(C)[C@@H](N)C(=O)NCc1cccnc1N1CCc2ccccc2C1	11%
COc1ccc(F)c(F)c1CN1CCN(CC(C)C)C(=O)C1C (stereo not given)	-6.29%
CN(C)c1ccccc1C(=O)N1C[C@@H](CN2CCOCC2)[C@@H](CO)C1	-4.09%
Cc1nnc(NC(=O)NCc2ccoc2)s1	-1.36%
CC(C)c1n[nH]c(C2CN(C(=O)c3cc(C4CC4)[nH]n3)CCO2)n1 (stereo not given)	-5.95%
Cc1noc(C)c1C(=O)NCC(c1cccc(F)c1)N(C)C (stereo not given)	-13.1%
CCOc1ncccc1C(=O)N1CCCC1c1c(C)nn(C)c1Cl (stereo not given)	0.534%
Cc1ccc(CNCC2CCCN2c2cccnn2)s1 (stereo not given)	-4.38%
Cc1cnn(CC2CCCCN2C(=O)c2nccnc2N)c1 (stereo not given)	-3.03%
CCc1nc(C2CCCN(C(=O)c3cccc(Cl)c3)C2)no1 (stereo not given)	-7.55%

SMILES	cytotoxicity at 10 µM
CCn1c(C)nnc1CN(C)C1CCN(CCOc2ccccc2)C1 (stereo not given)	0.796%
CCn1cc(CN2CCCN(C(=O)c3ccoc3C)CC2)cn1	-6.67%
O=S(=O)(CCN1CCOC(Cn2cccn2)C1)C(F)(F)F (stereo not given)	3.78%
CCn1ccnc1CN1CCCN(C(=O)Cn2nc(C)cc2C)CC1	-0.505%
Cc1ccccc1NC(=O)c1cncc(C2CCNCC2)n1	1.54%
Fc1ccc(C2(CNC3=NCCCN3)CCC2)cc1	7.2%
Cc1ccoc1C(=O)N1CCOCC2(CCN(c3ncccn3)C2)C1 (stereo not given)	-7.23%
COC[C@]12COC[C@H]1CN(Cc1ccc3ccccc3n1)C2	11.9%
O=C(NC1CC1)N1CC[C@H]2[C@H]1CCN2c1nncs1	-4.94%
O=S(=O)(C1CC1)N1CCO[C@H]2[C@H](Oc3cccnc3)CC[C@@H]21	-0.24%
Cc1n[nH]c2ncc(CNC3CCN(Cc4ccccn4)CC3)cc12	7.14%
Cc1noc(C)c1CN1CCN(C)c2ncccc2C1	-77%
c1cncc(CN2CCCn3nnc(CN4CCCC4)c3C2)c1	4.78%
Cc1ccc(CNC(=O)c2nc3c(o2)CN(C(=O)c2cccnc2)C3)o1	0.109%
Cc1nc(CN2C[C@@H]3CN(C(=O)C4(C#N)CC4)C[C@@H]3C2=O)cs1	-70.7%
CN(Cc1cccnc1)C1CC2(CCN(c3ncccn3)CC2)C1	-3.31%
CCOC[C@@H]1CC[C@H]2[C@H](CCN2Cc2c(C)noc2C)O1	10.5%
Oc1cccc(CN2C[C@@H]3CC[C@H]2CN(Cc2ccncc2)C3)c1	-131%
COCCC(=O)N1C[C@@H]2CC[C@H]1CN(C1Cc3ccccc3C1)C2	-7.43%
CCc1nccn1CC(=O)N1C[C@@H]2CC[C@H]1CN(C(=O)N(C)C)C2	-4.67%
COc1ncccc1CN1CCC2[C@H]1CCN2CCN(C)C (stereo not given in full)	2.77%
Cc1cc(C(=O)NC2CCC3(CCC(=O)N3)CC2)no1 (stereo not given)	4.23%
